The text below walks through data of ChEMBL document CHEMBL3526089, “Selective mechanism-based inactivation of CYP3A4 by CYP3cide (PF-04981517) and its utility as an in vitro tool for delineating the relative roles of CYP3A4 versus CYP3A5 in the metabolism of drugs” (Drug Metab Dispos, 2012).

The target in data set [1] is T1, Cytochrome P450 3A5 (Homo sapiens, UniProt P20815). Put plainly: Reversible inhibition of midazolam 1'-hydroxylase activity of human recombinant CYP3A5 harboring human P450 oxidoreductase and b5. Type of data set: ADME. The method, boiled down: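 Recombinant CYP3A5 expressed in baculovirus, with P450 oxidoreductase and cytochrome b5 (P450:POR:b5 1:13:7). Enzyme at 0.010 mg/ml for midazolam 1'-hydroxylase and 0.020 mg/ml for testosterone 6β-hydroxylase. Each substrate at its experimentally derived KM. IC50 determined in duplicate.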
Target sequence in this assay (P20815 whole entry): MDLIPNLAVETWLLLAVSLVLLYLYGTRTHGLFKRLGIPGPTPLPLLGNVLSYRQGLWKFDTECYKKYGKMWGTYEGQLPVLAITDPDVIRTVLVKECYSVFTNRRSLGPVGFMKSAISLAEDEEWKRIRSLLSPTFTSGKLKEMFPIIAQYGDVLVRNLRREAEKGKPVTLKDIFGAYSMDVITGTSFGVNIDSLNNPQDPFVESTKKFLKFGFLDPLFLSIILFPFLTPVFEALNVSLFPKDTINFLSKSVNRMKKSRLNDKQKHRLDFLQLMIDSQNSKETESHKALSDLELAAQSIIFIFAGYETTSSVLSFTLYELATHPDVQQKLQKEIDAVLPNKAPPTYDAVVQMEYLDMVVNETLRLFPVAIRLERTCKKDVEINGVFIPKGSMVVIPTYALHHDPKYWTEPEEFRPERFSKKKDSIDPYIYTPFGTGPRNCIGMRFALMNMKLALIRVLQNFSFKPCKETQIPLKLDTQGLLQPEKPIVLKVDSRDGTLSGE

For the next data set, the target named is CYP3A4 (Homo sapiens, UniProt P08684). Briefly: Irreversible inhibition of human recombinant CYP3A4 harboring human P450 oxidoreductase and b5 assessed as residual midazolam 1'-hydroxylase activity in presence of NADPH relative to control. Format: ADME. Conditions: recombinant CYP3A4 with human P450 oxidoreductase and b5, probe midazolam (1'-hydroxylation).

A further data set concerns the target Cytochrome P450 2C19 (Homo sapiens, UniProt P33261). Briefly: Reversible inhibition of human CYP2C19 S-mephenytoin 4'-hydroxylase activity. Format: ADME. The method, boiled down:
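Reversible IC50 with pooled HLM or recombinant CYP3A7 (with POR and b5), protein 0.010–0.10 mg/ml depending on isoform. Probe substrate at its experimentally derived KM. Metabolite formation measured by LC/MS/MS. IC50 determinations run in duplicate.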

For another data set, the system named is CYP3A5*3/*3. Briefly: Inhibition of CYP3A5*3/*3 in human liver microsomes assessed as midazolam 1'-hydroxylase activity at 0.56 uM after 10 mins. Type of data set: ADME. The conditions noted are these: liver microsomes (CYP3A5*3/*3 genotype), probe midazolam (1'-hydroxylation). A digest of the protocol:
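Genotyped individual HLMs (0.1 mg/ml) preincubated at 37°C with CYP3cide (0–1.3 μM; 10 min in the two-donor study, 5 min in the 30-donor study), with or without 1.3 mM NADPH (N=3). Mixture diluted 20-fold into 23 μM midazolam for 6 min. 1'-OH-midazolam measured. Readout: % of vehicle/no-NADPH control activity.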

The next data set addresses CYP2C19 (Homo sapiens, UniProt P33261). Briefly: Time dependent inhibition of human CYP2C19 S-mephenytoin 4'-hydroxylase activity assessed as decrease in enzyme activity at 100 uM preincubated for 30 mins by IC25-shift assay. Conditions: probe S-mephenytoin (4'-hydroxylation). Type of data set: ADME. The method, boiled down: (§1)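 IC25-shift assay. Pooled HLMs or recombinant CYP3A4/3A5/3A7 were preincubated 30 min at 37°C with CYP3cide, with or without NADPH (1.3 mM) (N=2). Mixture diluted 10-fold into probe substrate (~KM) at 37°C. Metabolites analysed by LC/MS/MS. Readout: % decrease in activity vs control.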

Another data set addresses CYP1A2 (Homo sapiens, UniProt P05177). Put plainly: Time dependent inhibition of human CYP1A2 phenacetin O-deethylase activity assessed as decrease in enzyme activity at 100 uM preincubated for 30 mins by IC25-shift assay. The conditions noted are these: probe phenacetin (O-deethylation). Format: ADME. A digest of the protocol: as §1
Data set [2] addresses T1, Cytochrome P450 3A5. Briefly: Drug metabolism assessed as human recombinant CYP3A5 in presence of human P450 oxidoreductase and b5-mediated 1-((3S)-1-(1-methyl-3-(1-methyl-5-p-tolyl-1H-pyrazol-4-yl)-1H-pyrazolo[3,4-d]pyrimidin-4-yl)pyrrolidin-3-yl)-2,3,4,5-tetrahydropyridinium formation at 10 uM by HPLC-MS analysis in presence of KCN and NADPH. The conditions noted are these: recombinant enzyme.
Target sequence in this assay (P20815 whole entry, looked up): as the sequence (P20815 whole entry) above

pIC50: −log10 of the molar value. Where only a bound is given, the exact number is not on record here.

Chain of CYP1A2 (P05177 whole entry): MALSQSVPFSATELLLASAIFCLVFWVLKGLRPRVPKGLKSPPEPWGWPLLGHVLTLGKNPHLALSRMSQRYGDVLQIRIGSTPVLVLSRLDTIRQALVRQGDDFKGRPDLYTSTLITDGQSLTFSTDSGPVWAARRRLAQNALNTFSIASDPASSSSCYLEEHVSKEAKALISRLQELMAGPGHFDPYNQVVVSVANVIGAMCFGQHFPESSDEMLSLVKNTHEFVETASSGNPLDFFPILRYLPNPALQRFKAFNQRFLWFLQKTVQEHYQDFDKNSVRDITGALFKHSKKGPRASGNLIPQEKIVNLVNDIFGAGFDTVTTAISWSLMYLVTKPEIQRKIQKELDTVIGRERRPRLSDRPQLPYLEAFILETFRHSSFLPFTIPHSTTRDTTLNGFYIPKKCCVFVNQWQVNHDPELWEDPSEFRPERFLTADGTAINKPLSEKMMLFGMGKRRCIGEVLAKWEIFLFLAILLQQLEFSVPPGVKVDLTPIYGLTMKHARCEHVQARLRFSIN
Chain of CYP3A4 (P08684 whole entry): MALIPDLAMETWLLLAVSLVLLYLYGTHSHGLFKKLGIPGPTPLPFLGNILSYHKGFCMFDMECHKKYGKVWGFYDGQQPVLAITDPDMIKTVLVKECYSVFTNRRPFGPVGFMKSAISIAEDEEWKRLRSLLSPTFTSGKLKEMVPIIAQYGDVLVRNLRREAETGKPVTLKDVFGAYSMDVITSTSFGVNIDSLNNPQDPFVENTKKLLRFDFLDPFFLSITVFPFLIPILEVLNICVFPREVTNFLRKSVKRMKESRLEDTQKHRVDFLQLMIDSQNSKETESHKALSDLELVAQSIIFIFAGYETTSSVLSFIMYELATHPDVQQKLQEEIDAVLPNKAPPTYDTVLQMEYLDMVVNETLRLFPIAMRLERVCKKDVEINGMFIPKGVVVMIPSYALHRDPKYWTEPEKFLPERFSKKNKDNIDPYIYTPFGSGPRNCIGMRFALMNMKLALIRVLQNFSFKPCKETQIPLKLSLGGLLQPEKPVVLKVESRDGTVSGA
Chain of CYP2C19 (P33261 whole entry): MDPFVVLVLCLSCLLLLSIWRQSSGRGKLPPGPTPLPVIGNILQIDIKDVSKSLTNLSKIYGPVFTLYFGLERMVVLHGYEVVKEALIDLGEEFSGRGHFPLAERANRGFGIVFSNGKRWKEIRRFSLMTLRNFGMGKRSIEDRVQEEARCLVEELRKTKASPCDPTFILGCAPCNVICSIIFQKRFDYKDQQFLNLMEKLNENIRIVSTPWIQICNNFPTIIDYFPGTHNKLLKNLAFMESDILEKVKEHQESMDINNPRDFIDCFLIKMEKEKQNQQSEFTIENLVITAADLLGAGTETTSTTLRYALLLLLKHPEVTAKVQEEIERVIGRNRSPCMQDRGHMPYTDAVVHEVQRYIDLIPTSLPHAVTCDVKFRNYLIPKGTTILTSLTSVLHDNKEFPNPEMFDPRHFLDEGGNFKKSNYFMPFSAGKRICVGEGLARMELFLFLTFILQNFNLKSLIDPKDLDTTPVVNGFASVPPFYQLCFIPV
Chain of Cytochrome P450 2C19 (P33261 whole entry, canonical isoform): as the sequence (P33261 whole entry) above

One may read the pIC50 as the IC50 on a negative log10 scale, so that one unit is a factor of ten. The term inhibition denotes how much of the control response was suppressed. For the compound `Cc1ccc(-c2c(-c3nn(C)c4ncnc(N5CC[C@H](N6CCCCC6)C5)c34)cnn2C)cc1`, the pIC50 is 4.77 at Cytochrome P450 3A5 [1] and 4.11 against Cytochrome P450 2C19. Further, at CYP3A4, the activity came out at 16%. In addition, the inhibition at 10 min, 0.56 µM with CYP3A5*3/*3 was > 85%. The inhibition at 30 min, 100 µM was 0.79% at CYP2C19 and 17% on CYP1A2. Further, the Drug metabolism result at Cytochrome P450 3A5 [2] is reported as “metabolite_detected”.
